Most compounds without a hit are left out; they make up all but 2.4% or so of the library.
STEP inh – inhibitors of human striatal-enriched phosphatase STEP | P54829 | recombinant STEP, OMFP fluorogenic substrate, fluorescence | inhibition, % at 20 µM | actives 0.25% (n = 360,000) | AID 588621;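 active means inhibition at 20 µM, scaled per plate between control wells, above about 37%, limit read from the data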
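Test system: STEP tyrosine phosphatase / Reagent: OMFP at 25 µM / Doses: 20 µM, 1% DMSO / Read-out: percent inhibition scaled to no-enzyme and uninhibited-enzyme controls, plate-pattern corrected / Detection: FITC-channel fluorescence of OMFP product / Medium: Bis-Tris buffer pH 6.0, 2.5 mM DTT, 0.005% Tween 20 / Schedule: 20 min at room temperature, dark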
SUMO1-SIM PPI – modulators of human SUMO1-mediated protein-protein interactions. actives 0.33% (n = 360,000). SUMO1 binding to a labelled peptide, TR-FRET, 1 h. inhibition, % at 20 µM. P63165; in the data active means inhibition above about 37%
NadD inh – inhibitors of Staphylococcus aureus NadD; purified NadD enzyme, colorimetric absorbance read-out; inhibition, % at 20 µM; actives 0.78% (n = 360,000); in the data active means inhibition above about 26%
DNMT1 inh – DNMT1 (human) enzyme inhibition; P26358; DNMT1 molecular beacon, Hinp1I cleavage, fluorescence; AID 588458; actives 0.83% (n = 360,000); inhibition (reported as % activation of signal), % at 10 µM; in the data active means inhibition above about 50%
LMPTP inh – blocks human LMPTP phosphatase. recombinant LMPTP-A, OMFP fluorogenic substrate, fluorescence intensity. P24666. actives 0.22% (n = 360,000). inhibition, % at 20 µM. AID 651560;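 active means compounds that cut the enzyme signal by at least half of the control window in the single-dose screen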
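Test system – LMPTP-A phosphatase enzyme · Quantity – 0.625 nM LMPTP-A final · Reagent – OMFP substrate, 400 µM final · Dosing – one test concentration per compound, 20 µM, with 3% DMSO overall · Timing – 50 min enzyme reaction at room temperature, protected from light · Detection – fluorescence intensity · Controls – substrate-only low control, DMSO enzyme-plus-substrate high control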
Scp-1 inhibitor – inhibitors of human Scp-1 phosphatase | Recombinant Scp1, phosphopeptide, malachite green phosphate absorbance | actives 0.88% (n = 340,000) | Q9GZU7 | inhibition, % at 20 µM;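 active means inhibition above about 50% at 20 µM, limit read from the data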
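Test system – truncated SCP-1 phosphatase (76-261aa) · Reagent – Phosphorylated 17-residue peptide substrate · Incubation – 45 min room-temperature reaction, 5 min colour, 30 min stabiliser · Detection – colorimetric phosphate reagent with accelerator and stabiliser, absorbance at 630 nm · Measure – % inhibition at 20 µM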
A number is an active result; i = inactive; nt = no result given.

SMILES | STEP inh | SUMO1-SIM PPI | NadD inh | DNMT1 inh | LMPTP inh | Scp-1 inhibitor
CC1OC2CC(=O)OC2C2=C1C(=O)c1c(O)cccc1C2=O (stereo not given) | i | i | i | 75 | i | nt
COc1cc(-c2cccs2)cc(=O)c2c(C)oc(C)c12 | i | i | i | 71 | i | i
COc1ccc(N2CCN(S(=O)(=O)c3ccc(C(=O)NC4CCCC4)cc3)CC2)cc1 | i | 51 | i | i | i | i
O=C(CSc1nnnn1C1CC2C=CC1C2)Nc1ccc(C(=O)O)cc1 (stereo not given) | i | i | i | i | i | i
O=C1/C(=C\c2cc([N+](=O)[O-])ccc2O)SC(=S)N1Cc1ccc(Cl)cc1 | i | i | i | 57 | i | i
O=c1[nH]c(=S)[nH]c2c1C(c1ccc(Br)cc1)c1c([nH]c(=S)[nH]c1=O)O2 | 92 | 115 | i | 67 | 68 | 97
O=C(c1ccc2oc(CCc3ccccc3)nc2c1)N1CC[C@H](O)C1 | i | i | i | i | i | i
O=C1NC(c2ccccc2)=C(c2ccc3ccccc3n2)C(c2ccc(F)cc2)N1 (stereo not given) | i | i | i | i | i | i
O=C1C(=Cc2ccco2)CCC1=Cc1ccco1 | 97 | 121 | i | i | 64 | 80
Cc1cccc(C)c1NC(=O)Nc1ccc(S(N)(=O)=O)cc1 | i | i | i | i | i | i
Cc1nc2ccccn2c1C(=O)OCC#N | i | i | i | i | i | i
Cc1[nH]ccc(=O)c1Cc1c(Cl)cccc1Cl | i | i | i | i | 78 | i
O=C(Nc1ccc(N2CCN(Cc3ccccc3)CC2)cc1)c1ccccc1[N+](=O)[O-] | i | i | i | i | i | i
CCCCC(CC)CN=C(N)NC(N)=NCCCCCCN=C(N)NC(N)=NCC(CC)CCCC (stereo not given) | i | 86 | i | i | i | i
O=C(CN1C(=O)NC2(CCc3ccccc32)C1=O)c1ccc2c(c1)OCCO2 (stereo not given) | i | i | i | i | i | i
O=C(O)c1cc(O)c2c(c1)[C@@H]([C@H]1c3cc(C(=O)O)cc(O)c3C(=O)c3c(O[C@@H]4O[C@H](CO)[C@@H](O)[C@H](O)[C@H]4O)cccc31)c1cccc(O[C@@H]3O[C@H](CO)[C@@H](O)[C@H](O)[C@H]3O)c1C2=O | nt | nt | nt | nt | nt | 86
O=C1C=C(NCc2ccccc2)c2ccccc2C1=O | i | 43.7 | i | 84.4 | i | i
CCOc1ccccc1NC(=O)c1ccc2nc[nH]c2c1 | i | i | i | i | i | i
CCN(CC)C(=O)C1=C(C)N(Cc2ccc(F)cc2)C(=O)C(CC(=O)NCC2CCCCC2)C1 (stereo not given) | i | i | i | i | i | nt
Cc1ccccc1NC1=C/C(=N\S(=O)(=O)c2ccc(C(=O)O)cc2)c2ccccc2C1=O | i | 68.8 | i | 71.7 | i | i
O=[N+]([O-])c1ccc(S(=O)(=O)Nc2ccc(-c3ccc(N4CCCC4)nn3)cc2)cc1 | i | i | i | i | i | i
Cc1ccc(C(=O)N2N=C(CC(C)C)CC2(O)C(F)(F)F)o1 (stereo not given) | i | i | i | i | i | i
COc1cc([N+](=O)[O-])ccc1NC(=O)COC(=O)c1ccc(NC(N)=O)cc1 | i | 44.9 | i | i | i | i
Nc1nnc(SCCCC(=O)c2ccc(Br)cc2)s1 | i | 43 | i | i | i | i
Nc1c(S(=O)(=O)c2cccs2)c2nc3ccccc3nc2n1Cc1ccccc1 | i | i | i | i | i | i
SMILES | STEP inh | SUMO1-SIM PPI | NadD inh | DNMT1 inh | LMPTP inh | Scp-1 inhibitor
COc1cc(C2Nc3cccc4cccc(c34)N2)ccc1O | i | i | 59 | i | i | i
CCOc1cc(/C=C2\C(=O)ON=C2C)ccc1OCc1ccccc1 | i | 40 | i | i | i | i
CC1(C)Cc2nc3sc4c(=O)n(CC(N)=O)cnc4c3cc2CO1 | i | i | i | i | i | i
Cc1cc(/C=C2\SC(=Nc3ccccc3)NC2=O)c(C)n1-c1ccc(S(N)(=O)=O)cc1 | i | i | 46 | i | i | i
COc1ccc(CCN2C(=O)CC(NNc3ccc([N+](=O)[O-])cc3)C2=O)cc1OC (stereo not given) | i | i | i | i | i | i
COc1cccc(/C=N/NC(=O)c2c(-c3ccccc3)noc2C)c1OC | i | i | i | i | i | i
CCNc1ccc(S(=O)(=O)N(C)C)cc1[N+](=O)[O-] | i | i | i | i | i | 59
COc1ccc(OC)c(/C=C/c2ccnc3ccccc23)c1 | i | i | i | i | i | i
Cc1cccc2c(N)c3c(nc12)CCCC3 (tested in a mixture with another compound) | i | i | i | i | i | i
COc1cc(/C=C2\SC(=S)N(NS(=O)(=O)c3ccccc3)C2=O)ccc1O | i | i | i | i | i | 60.2
Cc1ccc(N2CCN(C(=O)NC3CCCCC3)CC2C)cc1 (stereo not given) | i | i | i | i | i | i
O=C(Nc1ccccc1-c1nc2ccccc2[nH]1)c1ccc(S(=O)(=O)N2CCCCC2)cc1 | 47 | i | i | i | i | i
O=C(Nc1ccc(S(=O)(=O)N2CCOCC2)cc1)C1CCN(S(=O)(=O)c2ccccc2)CC1 | i | i | i | i | i | i
Cc1cc(NC(=S)N(CCCN2CCN(C)CC2)Cc2ccco2)ccc1Cl | i | i | i | i | i | i
COc1ccc2sc3cccc(NCCN(C)C)c3c(=O)c2c1 | i | i | i | 56 | i | nt
C=CCSc1nc2c(sc3nc(C)cc(C)c32)c(=O)[nH]1 | i | i | i | i | i | i
CC(=O)NC12CC3CC(C1)CC(C(=O)N1CCN(S(=O)(=O)c4ccccc4C#N)CC1)(C3)C2 | i | i | i | i | i | i
COc1ccc(OC)c2c1C(=O)c1ccccc1C2=O | nt | nt | nt | nt | nt | i
CC(=O)NC1(C(F)(F)F)NC(=O)N(CCc2ccccc2)C1=O (stereo not given) | i | 44 | i | i | i | i
COc1ccccc1NC(=O)CCSc1nc(C)cs1 | i | i | i | i | i | i
Cc1ccccc1NC1=C/C(=N\S(=O)(=O)c2cccs2)c2ccccc2C1=O | i | i | i | 68.8 | i | i
COc1ccc(NC(=O)c2noc3c2CCCCC3)cc1 | i | i | i | i | i | i
CC1=NN(c2ccccc2)C(=O)/C1=C/c1cccs1 | i | i | i | i | i | i
Cn1ccc2cc3c(cc21)CCN3C(=O)Nc1cccnc1 | i | i | 31 | i | i | i
Cc1c(Br)c([N+](=O)[O-])nn1CC(=O)NCCc1ccc(Cl)cc1 | i | 43 | i | i | i | i
SMILES | STEP inh | SUMO1-SIM PPI | NadD inh | DNMT1 inh | LMPTP inh | Scp-1 inhibitor
COc1cc(C2Nc3cccc4cccc(c34)N2)cc(OC)c1OC(C)=O | i | i | 43 | i | i | i
O=C(O)c1cc(Cl)c2c(c1)[C@@H]1C=CC[C@@H]1[C@H](c1ccc(S(=O)(=O)N3CCOCC3)cc1)N2 | i | 42 | i | i | i | i
Cc1ccc(NC(=O)c2ccc(Cl)c(S(=O)(=O)N3CCCCC3)c2)nc1 | i | i | i | i | i | i
O=C1NN(c2ccccc2)C(=O)/C1=C\c1cccn1-c1ccc(Cl)c([N+](=O)[O-])c1 | i | i | 42 | i | i | i
C=CCn1c(N)c(C(=O)OC(C)(C)C)c2nc3ccccc3nc21 | i | i | i | i | i | i
CC(C)(C)SCCNC(=O)CN(c1ccc(F)cc1)S(=O)(=O)c1ccccc1 | i | i | i | i | i | i
O=C(CCNC(=O)c1ccc([N+](=O)[O-])cc1)NCc1ccccc1 | i | i | i | i | i | i
CC(C)N(C)CCOC(=O)C1COc2ccccc2O1 (stereo not given) | i | i | i | i | i | i

Bioassay records: PubChem BioAssay, Sanford-Burnham Center for Chemical Genomics
